Source: PubChem BioAssay
mHtt clearance: clearance of mutant huntingtin inclusions, primary screen, imaging, HeLa Exon1htt(103Q)mCFP, confocal imaging; inhibition, % at 1.5 µM; aggregate imaging; zero = plate's median compound well; 0.42% of 47,000 active;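 active means inhibition of aggregate fluorescence above about 70%, also judged a hit by eye on the cell image, limit read from the data, passing the limit was not always enough; inconclusive means no rule stated for this call; inactive means not judged a hit on image review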;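 further: cells exposed to compound for three days before fixation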
D1 allo mod: D1 CRE-luciferase signal change, two-sided – cell-based, HEK293 D1, dopamine EC30, D1 allosteric modulator project, primary screen. dopamine EC30 potentiation; actives deviate in either direction. 5.9% of 58,000 active. B-score at 10 µM;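 active means luminescence count or its row- and column-corrected plate score outside the 99.7% band of the plate's sample wells, on either side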
Target sequence (P21728 whole entry, looked up): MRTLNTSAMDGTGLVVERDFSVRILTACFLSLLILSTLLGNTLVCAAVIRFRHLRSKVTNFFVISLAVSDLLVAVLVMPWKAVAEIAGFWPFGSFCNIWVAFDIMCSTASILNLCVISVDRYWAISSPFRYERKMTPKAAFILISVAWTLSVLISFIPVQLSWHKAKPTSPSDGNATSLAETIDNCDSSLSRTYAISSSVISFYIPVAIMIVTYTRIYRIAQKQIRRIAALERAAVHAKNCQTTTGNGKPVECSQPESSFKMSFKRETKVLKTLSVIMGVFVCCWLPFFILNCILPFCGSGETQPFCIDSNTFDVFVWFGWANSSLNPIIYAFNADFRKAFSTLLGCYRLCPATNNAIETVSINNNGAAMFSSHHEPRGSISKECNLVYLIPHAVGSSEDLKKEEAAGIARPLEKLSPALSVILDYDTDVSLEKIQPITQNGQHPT
RORA act: activators of orphan receptor RORA, primary screen, cell-based, luminescence. CHO-K1 Gal4-RORA LBD luciferase reporter; percent increase over mock-subtracted basal signal. activation, % at 10 µM. 1.5% of 65,000 active. AID 560, 2006;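 active means activation above the mean of all tested compounds plus 3 SD, cut at about 49% in these data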
M1 agonist: M1 muscarinic receptor agonists, primary screen, CHO-M1 cells, Fluo-4 calcium, agonist mode. Muscarinic acetylcholine receptor M1. Fluo-4 calcium fluorescence; stronger effect = higher value. B-score at 10 µM. 3% of 64,000 active. AID 626, 2007;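 active means fluorescence rise, raw or as B-score row- and column-corrected plate score, outside the 99.7% band of its plate's samples, either direction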
M1 antagonist: antagonists of rat M1 muscarinic receptor; 3.4% of 64,000 active; Muscarinic acetylcholine receptor M1 (Rattus norvegicus), P08482; B-score at 10 µM; CHO-M1 cells, Fluo-4 calcium, ACh EC80 antagonist mode; stronger effect = lower value;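 active means calcium fluorescence response, raw or row-and-column corrected B-score, differing from the plate sample mean either way at a set confidence level, mostly lower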
SF1 activator: activators of human SF-1, primary screen, cell-based, CHO-K1, Gal4-SF-1 LBD, luciferase luminescence; Steroidogenic factor 1 (Homo sapiens), Q13285; AID 522, 2006; 1.9% of 65,000 active; activation, % at 10 µM; CHO-K1 Gal4-SF-1 LBD luciferase reporter; % increase over DMSO SF-1-specific signal;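 active means activation above the mean activation of all tested compounds plus 3 SD, cut at about 50% in these data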
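material = CHO-K1 cells with Gal4–hSF-1 LBD chimera plus Gal4-driven luciferase | compound = 10 µM single point, 1% DMSO | incubation = 20 h compound exposure at 37 °C after 1 h cell settling | measured by = SteadyLite luciferase luminescence | evaluation = percent activation relative to DMSO median and mock-transfected background | control set = DMSO negative control and −SF1 background wells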
M1 agonist conf: rat M1 muscarinic receptor agonists, confirmation, CHO-M1 cells, Fluo-4 calcium, duplicate retest; shares compounds with M1 agonist; Fluo-4 calcium fluorescence, agonist mode; actives lie on both sides; fluorescence change (max-min) at 10 µM; 19% of 1,700 active;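 active means fluorescence change differs from the solvent-only DMSO control mean at a set confidence level in both duplicate runs; inconclusive means differs from solvent-only control mean in just one of two runs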;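 further: an EC20 dose of acetylcholine follows compound addition during the same imaging run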
M4 ag counter: agonist activity at rat M4 receptor, confirmation, counter-screen for M1 allosteric modulator project, cell-based, agonist mode | CHO M4/Gqi5 cells, Fluo-4 calcium fluorescence; actives lie on both sides | shares compounds with M1 agonist | fluorescence change (max-min) at 10 µM | AID 1741, 2009 | 9% of 1,700 active;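 active means fluorescence change differing from the plate's solvent-only control wells at 99.7% confidence in both duplicates, whether higher or lower; inconclusive means differs from solvent controls in only one of two duplicates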
Each line names hits and unclear results; the compound was inactive in the other large screens (follow-up assays come after a bar, where shown). Hits are enriched below; roughly 11% of the tested compounds scored in any of these assays.

COc1ccc(C(c2nnnn2Cc2ccccc2)N2CCN(c3nc4ccccc4s3)CC2)cc1OC (configuration not stated)	none (no result: D1 allo mod, RORA act, M1 agonist, M1 antagonist, SF1 activator)
Cc1cc2oc(=O)cc(CN3CCCCC3)c2cc1C(C)C	M1 agonist 11 (no result: mHtt clearance) | M1 agonist conf inconclusive | M4 ag counter inactive
COc1ccccc1NC(=O)CN1CCN(CC(=O)Nc2cc(NC(C)=O)ccc2OC)CC1	M1 agonist 3.7 | M1 agonist conf inconclusive | M4 ag counter inactive
c1ccc(CSc2nnnn2-c2ccc3c(c2)OCCO3)nc1	M1 agonist 6.7 (no result: mHtt clearance) | M1 agonist conf inactive | M4 ag counter inactive
N#Cc1c(-c2ccc3c(c2)OCO3)csc1N	M1 agonist 3.2 (no result: mHtt clearance, D1 allo mod) | M1 agonist conf inactive | M4 ag counter inactive
CC(=O)NC(CCS(C)(=O)=O)C(=O)Nc1ccc(Cl)c(Cl)c1 (configuration not stated)	M1 agonist 2.91 (no result: mHtt clearance) | M1 agonist conf inactive | M4 ag counter inactive
Cc1ccc(Nc2nc(N)nc(CN3CCN(C)CC3)n2)cc1C	none (no result: M1 agonist, M1 antagonist)
COc1ccccc1N=c1oc2cc(O)ccc2cc1C(N)=O	M1 agonist 7.6 (no result: mHtt clearance) | M1 agonist conf inactive | M4 ag counter inactive
Cc1cc(OC(=O)c2ccc(S(=O)(=O)N(C)C)cc2)cc(=O)o1	none (no result: mHtt clearance)
CCOC(=O)c1cnn(CCOC(=O)Cc2cccs2)c1NC(=O)Cc1cccs1	none (no result: D1 allo mod)
CCOC(=O)c1nnn(-c2nonc2N)c1CN1CCc2ccccc2C1	M1 agonist -2.65 | M1 agonist conf -26.5 | M4 ag counter inconclusive
COc1ccc(N/C=C(\C#N)c2nc3ccccc3n2C)c(OC)c1	none (no result: mHtt clearance, D1 allo mod)
Cc1ccc(C(=O)CC2(O)C(=O)N(Cc3ccc4c(c3)OCO4)c3ccccc32)cc1 (configuration not stated)	M1 agonist 58.8 | M1 agonist conf inactive | M4 ag counter inactive
CCCC(c1nnnn1Cc1ccco1)N1CCC(C(N)=O)CC1 (configuration not stated)	none
O=C(NCC(=O)N(c1ccccc1)C(C(=O)NCC1CCCO1)c1ccccc1)c1ccco1 (configuration not stated)	M1 agonist 8.3 | M1 agonist conf inconclusive | M4 ag counter inactive
COc1ccc(CC(C(=O)Nc2cc(C)ccc2C)/C(N)=N/O)cc1 (configuration not stated)	M1 agonist 2.4 | M1 agonist conf inconclusive | M4 ag counter inactive
O=C(OCC#CCSc1nnc(-c2cccc3ccccc23)o1)c1ccco1	none (no result: D1 allo mod, RORA act, M1 agonist, M1 antagonist, SF1 activator)
CCCCOc1ccc(C(=O)Nc2ccncc2)cc1	M1 agonist 10.9, M1 antagonist -3.69 (no result: mHtt clearance) | M1 agonist conf inactive | M4 ag counter inconclusive
COC(=O)c1cc(OC)c(OC)cc1NC(=S)N1CCN(Cc2ccccc2)CC1	none (no result: D1 allo mod, RORA act, M1 agonist, M1 antagonist, SF1 activator)
CC(=O)Nc1c2c3c(cccc3n(C)c1=O)C(=O)c1ccccc1-2	M1 agonist 9.4 | M1 agonist conf 68 | M4 ag counter inconclusive
COc1cccc(-n2c(=O)[nH]cc(C(=O)Nc3ccc(NC(C)=O)cc3)c2=O)c1	none (no result: mHtt clearance)
COc1ccc2c(c1)CCc1c(C(=O)NCCN3CCOCC3)noc1-2	none (no result: mHtt clearance, M1 agonist, M1 antagonist)
CCOC(=O)C1CCCN(c2c(NCCN(C)Cc3ccccc3)c(=O)c2=O)C1 (configuration not stated)	none (no result: mHtt clearance)
Cc1ccc2nc(Nc3ccc4[nH]c(=O)[nH]c4c3)c(-n3nc(C)cc3C)nc2c1	RORA act 58.8, M1 agonist 20.5 | M1 agonist conf -23 | M4 ag counter inactive
Cc1cc(C)nc(SC2=CS(=O)(=O)c3ccccc32)n1	none
CCOC(=O)SC1=N/C(=C\c2ccc(N(C)C)cc2)C(=O)S1	M1 agonist 10.4 (no result: mHtt clearance) | M1 agonist conf inconclusive | M4 ag counter inconclusive
COc1ccccc1OCCNC(=O)c1ccccc1C	none
Cc1nnc(SCC(=O)NC(C)c2ccccc2)[nH]c1=O (configuration not stated)	none (no result: mHtt clearance)
Oc1ccc2cccnc2c1	M1 agonist 14.8 | M1 agonist conf 112 | M4 ag counter inactive
O=c1oc2ccccc2cc1-c1nc(-c2cccs2)cs1	none (no result: D1 allo mod, RORA act, M1 agonist, M1 antagonist, SF1 activator)
COCCn1c(SCC(=O)Nc2ncc(C)s2)nc2sc3c(c2c1=O)CCC3	none (no result: mHtt clearance)
Cc1cccc(-n2c(N)cc(=O)nc2SCC(=O)Nc2ccccc2)c1	M1 agonist 2.83 (no result: mHtt clearance) | M1 agonist conf -24.1 | M4 ag counter inactive
CSc1ccc(C2Nc3ccccc3-c3cc(C)nn32)cc1 (configuration not stated)	none (no result: mHtt clearance)
COc1ccccc1NC(=O)CC1C(=O)NCCN1C(=O)Nc1ccc(Cl)c(Cl)c1 (configuration not stated)	M1 agonist -2.1 | M1 agonist conf inconclusive | M4 ag counter inconclusive
CC1CN(C(=O)COc2ncnc3ccccc23)CC(C)O1 (configuration not stated)	none (no result: D1 allo mod, RORA act, M1 agonist, M1 antagonist, SF1 activator)
NC(=O)C1CCN(c2ncnc3c2c(-c2ccccc2)cn3-c2ccccc2)CC1	D1 allo mod -3.79, M1 agonist 3.71 (no result: mHtt clearance) | M1 agonist conf inconclusive | M4 ag counter inactive
O=C(CSc1ccccn1)Nc1nncs1	none (no result: D1 allo mod, RORA act, M1 agonist, M1 antagonist, SF1 activator)
CCN1CCCC1CN=Cc1c(O)n(-c2ccccc2)c(=O)c2ccccc12 (configuration not stated)	mHtt clearance inconclusive, M1 agonist 5.7 | M1 agonist conf inactive | M4 ag counter inactive
c1ccc2c(c1)nc(CN1CCOCC1)n1c3ccccc3nc21	none (no result: mHtt clearance, D1 allo mod)
COC(=O)c1ccc(OCC2c3cc(OC)c(OC)cc3CCN2C(=O)c2ccco2)cc1 (configuration not stated)	M1 agonist 11, M1 antagonist -2.37 (no result: mHtt clearance, D1 allo mod) | M1 agonist conf inactive | M4 ag counter inconclusive
O=C(O)c1ccc(CSCc2c(F)cccc2Cl)o1	none
CC1(C)Cc2nc3oc4c(N(CCO)Cc5ccccc5)ncnc4c3cc2CO1	M1 agonist 8.13 (no result: mHtt clearance) | M1 agonist conf inactive | M4 ag counter inactive
CC1CCCCC1NS(=O)(=O)c1ccc(S(=O)(=O)NCc2ccncc2)cc1 (configuration not stated)	M1 agonist 3.49 (no result: mHtt clearance) | M1 agonist conf inactive | M4 ag counter inactive
